Screens deposited in PubChem BioAssay by several laboratories.
SKN-1 inh = suppressors of acrylamide-induced Pgst-4::GFP reporter in worms, primary screen, SKN-1 inhibitor project, whole organism, uHTS, GFP/RFP fluorescence ratio, strain VP596 | C. elegans VP596 Pgst-4::GFP/RFP ratio, 24 h | inhibition, % at 21.8 µM | 0.49% of 360,000 active;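 active means interference check ratio from 0.5 to 1.5 plus GFP to RFP signal ratio inhibition reaching or exceeding a fixed threshold, cut at about 30% in these data, passing the limit was not always enough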
MIN6 prolif = inducers of MIN6 beta-cell proliferation, primary screen, ATP luminescence, uHTS. MIN6 cells proliferation, ATPlite luminescence, 48 h; cells starved in 0.2% serum; 100% = growth in 10% serum. 0.29% of 330,000 active. proliferation, % at 10 µM;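 active means compounds whose signal lies at least 3.5 SD above the mean of all wells on their plate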;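 further: 0% = DMSO-treated cells in low-serum medium and 100% = 10% serum control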
MsrA inh = bovine MsrA enzyme inhibitors, primary screen, biochemical, absorbance, HTS; purified bovine MsrA, absorbance read-out; 0.75% of 360,000 active; Methionine sulfoxide reductase A (Bos taurus); inhibition, % at 15.5 µM;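 further: 0% = vehicle wells with enzyme and 100% = reference inhibitor wells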
DAGLB inh = DAGLB lipase inhibitors, primary screen, biochemical, fluorescence, HTS; Diacylglycerol lipase-beta (Homo sapiens), Q8NCG7; HEK293T DAGLB membrane lysate, EnzChek fluorogenic substrate; inhibition, % at 5.17 µM; 0.059% of 340,000 active; in the data active means inhibition above about 34%;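 further: 0% = enzyme with vehicle and 100% = wells lacking enzyme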
Target sequence (Q8NCG7 whole entry, looked up): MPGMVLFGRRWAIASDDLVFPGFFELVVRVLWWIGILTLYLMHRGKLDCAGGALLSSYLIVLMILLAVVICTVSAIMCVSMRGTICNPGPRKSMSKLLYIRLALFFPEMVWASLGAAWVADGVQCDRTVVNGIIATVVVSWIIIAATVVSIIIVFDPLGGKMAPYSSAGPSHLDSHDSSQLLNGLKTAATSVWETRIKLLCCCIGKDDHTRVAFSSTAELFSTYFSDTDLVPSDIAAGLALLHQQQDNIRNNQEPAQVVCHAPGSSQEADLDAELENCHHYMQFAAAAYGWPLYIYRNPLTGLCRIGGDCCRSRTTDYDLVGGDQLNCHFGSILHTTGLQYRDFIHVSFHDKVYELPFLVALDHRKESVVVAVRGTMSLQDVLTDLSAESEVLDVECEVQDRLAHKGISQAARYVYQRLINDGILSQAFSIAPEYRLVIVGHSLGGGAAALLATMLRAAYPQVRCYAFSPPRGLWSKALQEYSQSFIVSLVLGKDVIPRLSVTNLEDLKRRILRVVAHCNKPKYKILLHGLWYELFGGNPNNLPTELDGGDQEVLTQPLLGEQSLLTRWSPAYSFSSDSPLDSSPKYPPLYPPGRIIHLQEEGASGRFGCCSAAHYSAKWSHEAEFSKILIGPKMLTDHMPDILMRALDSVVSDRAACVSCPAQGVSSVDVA
MT1-MMP act inh = blockers of MT1-MMP proenzyme processing, primary screen, HT1080 RFP-PRO-GFP cells, GFP/RFP fluorescence; GFP/RFP ratio fluorescence, overnight; percent of plate control window, DMSO zero; GFP/RFP ratio change, % at 20 µM; 0.061% of 360,000 active; Matrix metalloproteinase-14 (Homo sapiens), P50281;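 active means GFP/RFP ratio change of at least 30% with cell ATP level not reduced by more than half and red fluorescence within 50% of control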
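system = RFP-PRO-GFP reporter HT1080 cells | dosing = 20 µM single dose, 1% DMSO | timing = overnight cell settling, then overnight compound exposure, 37 °C, 5% CO2 | read-out basis = GFP/RFP fluorescence ratio | controls = DMSO and RFP-L50D-GFP cell wells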
bovine MsrA act = bovine MsrA enzyme activators, primary screen, biochemical, absorbance, HTS. Methionine sulfoxide reductase A (Bos taurus). purified bovine MsrA, absorbance read-out. activation, % at 10.6 µM. 0.3% of 360,000 active. AID 602163, 2012; in the data active means activation above about 7.5%;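 further: 0% = vehicle and 100% = reference activator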
MsrA inh confirm = bovine MsrA inhibitors, retest, confirmation, biochemical, absorbance, HTS | shares compounds with MsrA inh | purified bovine MsrA, absorbance read-out | inhibition, % at 15.5 µM | 41% of 2,300 active | AID 651822, 2012;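 further: coupled to thioredoxin reductase with NADPH and selenocystamine and DMSO as substrate; 0% = vehicle only and 100% = full effect of reference inhibitor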
Active calls of the source: *. The list is not random: actives were taken first. Their share in the collection is about 1.8%. Unless noted, no stated cut-off is given here; in the data, active means inhibition above about 4.5%; inactive means the rest.

For Cc1ccc(C2=NS(=O)(=O)N(C)C(C(=O)NCc3ccccn3)=C2)cc1 the results were SKN-1 inh -2, MIN6 prolif 6, MsrA inh 5.2*, DAGLB inh 0, MT1-MMP act inh -3, bovine MsrA act 2 and MsrA inh confirm 2.
`CCOC1OC(=O)C(Cl)=C1Nc1ccc(C)cc1C` (stereo not drawn) gave SKN-1 inh 1, MIN6 prolif -2, MsrA inh -1, DAGLB inh -1, MT1-MMP act inh -1 and bovine MsrA act -3.
CN(C)c1ccc(C=Nc2cnn(C)c2C(N)=O)cc1 was read as SKN-1 inh 2, MIN6 prolif -4, MsrA inh 4.9*, DAGLB inh 0, MT1-MMP act inh -4, bovine MsrA act -3 and MsrA inh confirm 3.
S=C1NCN(CC2CC2)CN1 was read as MsrA inh 1.
COc1ccc(OC)c2c1sc(=NC(=O)c1ccco1)n2C was read as SKN-1 inh 5, MIN6 prolif 4, MsrA inh 3, DAGLB inh -4, MT1-MMP act inh 5 and bovine MsrA act -2.
Cc1ccc(NCC(=O)NNC2=NCCC2)c(C)c1 was read as SKN-1 inh 3, MIN6 prolif -1, MsrA inh 0, DAGLB inh 0, MT1-MMP act inh 3 and bovine MsrA act -11.
O=C(CSc1nc2ccccc2o1)N1CCOCC1 was read as SKN-1 inh -1, MIN6 prolif -1, MsrA inh -1, DAGLB inh -1, MT1-MMP act inh -4 and bovine MsrA act -3.
`Cc1cc(C(=O)N/N=C/C=C/c2ccc(Br)cc2)n[nH]1` gave SKN-1 inh -5, MIN6 prolif 0, MsrA inh 6.0*, DAGLB inh 1, MT1-MMP act inh 7, bovine MsrA act -3 and MsrA inh confirm 3.
COC(=O)CCCC[C@@H]1O[C@H](CCc2ccccc2)Cc2[nH]c(=S)[nH]c(=O)c21 was read as SKN-1 inh 2, MsrA inh 0, MT1-MMP act inh 3 and bovine MsrA act -2.
`COc1ccc(/C=N/Nc2cc(=O)n(C)c(=O)n2C)cc1OC` gave SKN-1 inh -5, MIN6 prolif 0, MsrA inh 4.7*, DAGLB inh -1, MT1-MMP act inh 3, bovine MsrA act -8 and MsrA inh confirm 4.7*.
`CC(Nc1cc(N2CCOCC2)ccc1[N+](=O)[O-])c1ccccc1` (stereo not drawn) gave SKN-1 inh -8, MIN6 prolif 2, MsrA inh 30*, DAGLB inh -1, MT1-MMP act inh 1, bovine MsrA act -1 and MsrA inh confirm 21*.
Screening S=c1nccc(-c2ccc3c(c2)CCO3)[nH]1 returned SKN-1 inh -25, MIN6 prolif -4, MsrA inh 5.6*, DAGLB inh -7, MT1-MMP act inh -4, bovine MsrA act -6 and MsrA inh confirm 3.
`CC(=O)c1c(C)[nH]c(C(=O)OCC(=O)N(Cc2ccccc2)C(C)(C)C)c1C` gave SKN-1 inh 15, MIN6 prolif -2, MsrA inh 0, DAGLB inh -2, MT1-MMP act inh 2 and bovine MsrA act -1.
`COc1ccc(NS(=O)(=O)c2cc(-c3cnc(C4CC4)o3)ccc2C)cc1` gave SKN-1 inh 16, MIN6 prolif -6, MsrA inh 11*, DAGLB inh -2, MT1-MMP act inh -8, bovine MsrA act -3 and MsrA inh confirm 7.2*.
